# PKA-R1A act – activators of PKA-R1A holoenzyme, primary screen, biochemical, fluorescence polarization, Cy5-IP20, bovine R1A, mouse PKAc; cAMP-dependent protein kinase type I-alpha regulatory subunit (Bos taurus) + …; PKA-R1A dissociation; scaled: DMSO 0%, 113 µM cGMP 100%; activation, % at 11.4 µM; 0.083% of 340,000 active; AID 504707, 2011;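 active = percent activation above the mean of all tested compounds plus 3 SD, cut at about 19% in these data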;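 note: higher means more PKAc released from R1A so a rise in polarization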
# IMP-1 inh-1 – IMP-1 metallo-beta-lactamase inhibitors, primary screen, biochemical, epi-absorbance readout, Pseudomonas aeruginosa enzyme; metallo-beta-lactamase IMP-1 (Pseudomonas aeruginosa); purified IMP-1, nitrocefin hydrolysis, epi-absorbance fluorescence; inhibition, % at 5.6 µM; 0.45% of 290,000 active; AID 1556, 2009;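 active = inhibition above the mean plus 3 SD of all compounds in the same screening run, cut at about 4.5% in these data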
#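 Test system: recombinant IMP-1 enzyme, purified / Medium: HEPES buffer pH 7.1 with ZnSO4 and Brij 35 / Doses: single dose, 5.6 µM / Times: 25 °C, 15 min preincubation, 25 min reaction / Detection: Epi-absorbance via hydrolysed-nitrocefin quenching of white-plate fluorescence, 480/530 nm, EDTA stop / Evaluation: percent inhibition from optical density relative to buffer-blank wells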
# MsrA act – bovine MsrA enzyme activators, primary screen, biochemical, absorbance, HTS. Methionine sulfoxide reductase A (Bos taurus). purified bovine MsrA, absorbance read-out. activation, % at 10.6 µM. 0.3% of 360,000 active. AID 602163, 2012; in the data active = activation above about 7.5%
# VIM-2 inhibitor – VIM-2 metallo-beta-lactamase inhibitors, primary screen, biochemical, epi-absorbance readout, Pseudomonas aeruginosa enzyme; purified VIM-2, nitrocefin hydrolysis, epi-absorbance fluorescence; inhibition, % at 5.6 µM; 0.89% of 290,000 active;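 active = inhibition above the mean of all tested compounds plus 3 SD, cutoff set per screening run, cut at about 7.5% in these data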;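 note: red hydrolysis product quenches plate fluorescence so inhibitors raise well fluorescence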
# PKA-R2B activ – activators of PKA-R2B holoenzyme, primary screen, biochemical, fluorescence polarization, Cy5-IP20, human. cAMP-dependent protein kinase catalytic subunit beta (Homo sapiens) + cAMP-dependent …. activation, % at 11.4 µM. PKA-R2B holoenzyme dissociation; R2B truncated from residue 108, S112A mutant; 0% DMSO only, 100% 113 µM cGMP. 0.079% of 340,000 active;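 active = activation above a cutoff set at the mean over all compounds plus 3 SD, cut at about 18% in these data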;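 note: higher means more holoenzyme dissociation and a rise in polarization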
# Target sequence (P31323 whole entry, looked up, other chains not shown, the tested form may be a part): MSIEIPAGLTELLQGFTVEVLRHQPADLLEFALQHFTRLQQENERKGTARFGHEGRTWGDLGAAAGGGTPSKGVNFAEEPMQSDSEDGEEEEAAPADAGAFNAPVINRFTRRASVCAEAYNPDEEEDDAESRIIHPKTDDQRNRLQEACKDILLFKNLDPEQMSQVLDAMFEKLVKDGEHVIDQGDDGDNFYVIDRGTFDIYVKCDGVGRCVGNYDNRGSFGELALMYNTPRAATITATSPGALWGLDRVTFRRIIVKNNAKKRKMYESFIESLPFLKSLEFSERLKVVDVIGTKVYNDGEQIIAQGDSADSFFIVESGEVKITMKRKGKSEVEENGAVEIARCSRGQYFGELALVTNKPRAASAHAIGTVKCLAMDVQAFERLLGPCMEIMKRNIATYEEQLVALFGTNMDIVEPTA
# MsrA inh – bovine MsrA enzyme inhibitors, primary screen, biochemical, absorbance, HTS; Methionine sulfoxide reductase A (Bos taurus); purified bovine MsrA, absorbance read-out; inhibition, % at 15.5 µM; 0.75% of 360,000 active; AID 651718, 2012; in the data active = inhibition above about 4.5%
# IMP-1 inh-2 – IMP-1 metallo-beta-lactamase inhibitors, confirmation, selectivity assay for selective VIM-2 inhibitor project, biochemical, epi-absorbance readout, triplicate. shares compounds with VIM-2 inhibitor. purified IMP-1, nitrocefin hydrolysis, epi-absorbance fluorescence. inhibition, % at 5.6 µM. 1,300 tested, under 10 active. AID 1856, 2009; call rule not given here
# VIM-2 FRET inh – VIM-2 inhibitors in FRET format, confirmation, artefact control for selective VIM-2 inhibitor project, biochemical, epi-absorbance artifact exclusion; shares compounds with VIM-2 inhibitor; purified VIM-2, CCF2 FRET substrate hydrolysis; inhibition, % at 5.6 µM; 23% of 1,300 active;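 active = inhibition above the mean of all tested compounds plus 3 SD, cut at about 19% in these data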
# TEM-1 counter – TEM-1 serine beta-lactamase inhibitors, counter-screen for VIM-2 inhibitor project, biochemical, epi-absorbance, HTS. inhibition, % at 5.6 µM. 3% of 1,300 active. Purified TEM-1, nitrocefin hydrolysis, epi-absorbance fluorescence. shares compounds with VIM-2 inhibitor. AID 1866, 2009;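 active = inhibition above that campaign's mean inhibition plus 3 SD, cut at about 0.46% in these data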
# Target sequence (P62593 whole entry, looked up): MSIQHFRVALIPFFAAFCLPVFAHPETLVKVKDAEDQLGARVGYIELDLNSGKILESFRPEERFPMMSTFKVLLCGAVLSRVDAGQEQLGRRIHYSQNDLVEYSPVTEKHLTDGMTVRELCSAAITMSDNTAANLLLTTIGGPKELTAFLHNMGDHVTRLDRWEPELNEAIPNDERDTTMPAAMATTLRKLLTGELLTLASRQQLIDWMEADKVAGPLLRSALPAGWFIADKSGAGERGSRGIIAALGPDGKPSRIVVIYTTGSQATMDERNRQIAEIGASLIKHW
# VIM-2 confirm 2 – VIM-2 metallo-beta-lactamase inhibitors, confirmation, biochemical, epi-absorbance, hits shared with IMP-1 screen | purified VIM-2, nitrocefin hydrolysis | inhibition, % at 5.6 µM | shares compounds with VIM-2 inhibitor | 96% of 1,300 active;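 active = inhibition of the VIM-2 beta-lactamase enzyme above about 11% from the earlier first-round screen, limit read from the data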
# Hits are given with their value; i = inactive; nt = no result shown. Rows were chosen to be rich in hits. Some 2.1% of all compounds tested hit in one or more screens of this group.
SMILES,PKA-R1A act,IMP-1 inh-1,MsrA act,VIM-2 inhibitor,PKA-R2B activ,MsrA inh,IMP-1 inh-2,VIM-2 FRET inh,TEM-1 counter,VIM-2 confirm 2
COc1ccc(-c2noc(CN(C)C(=O)c3ccc4c(c3)OCO4)n2)cc1OC,i,i,i,i,i,i,nt,nt,nt,nt
O=C(NCC(F)(F)F)c1cc2c(c(-c3cccc(-c4ccccc4F)c3)n1)[C@H](CCO)N(C(=O)CC1CC1)C2,nt,nt,i,nt,nt,i,nt,nt,nt,nt
CC(C)c1[nH]nc2c1C(c1ccccc1)NC2=O (stereo unspecified),nt,nt,nt,nt,nt,i,nt,nt,nt,nt
Cc1ccccc1NC(=O)c1c(C)[nH]c(=S)c(C#N)c1-c1ccc(Cl)cc1,nt,i,i,i,nt,i,nt,nt,nt,nt
COc1ccc(-c2nn(C)c3sc(C(=O)NCCN(C)C)cc23)cc1OC,i,i,i,17,i,i,i,i,i,30
COC(=O)c1ccc(C(=O)N=c2sccn2C)cc1,i,i,i,i,i,i,nt,nt,nt,nt
CSc1ncccc1C(=O)NCC(c1cccs1)N1CCOCC1 (stereo unspecified),i,nt,i,nt,i,i,nt,nt,nt,nt
CC1(C)CCc2cc(-c3ccnc(=S)[nH]3)ccc2O1,i,i,i,i,i,i,nt,nt,nt,nt
CCOC(=O)C1(NC(=O)C2(NC(=O)CN3C(=O)c4ccccc4C3=O)CCCC2)CCCC1,i,nt,i,nt,i,i,nt,nt,nt,nt
NC(=S)NN=C1c2cc(OCCN3CCOCC3)ccc2-c2ccc(OCCN3CCOCC3)cc21,i,i,i,59.0,i,i,i,i,i,70.8
CN1CCN(c2ccc(NC(=O)c3cccc(OCc4ccccc4)c3)cc2)CC1,i,i,i,12,i,i,i,i,i,28
Cc1ccc(C(=O)Nc2ccc(N3CCN(C)CC3)cc2)cc1C,i,i,i,16,i,i,i,i,i,29
Cc1cc(C)cc(Cn2cc(CN3CC(N4CCN(CCN(C)C)CC4)CS3(=O)=O)nn2)c1 (stereo unspecified),nt,nt,i,nt,nt,i,nt,nt,nt,nt
Cc1nc(N2CCCC2)c2ccsc2n1,i,i,i,13.8,i,i,i,i,i,14.8
O=C(COc1ccc2c3c(c(=O)oc2c1)CCCC3)NCc1ccncc1,i,i,i,35.0,i,i,i,i,3.2,46.8
CC(C)C[C@@H]1COc2cccc(NCCO)c2S(=O)(=O)N1,nt,nt,nt,nt,nt,i,nt,nt,nt,nt
CC(C)CCn1c(=O)c2sccc2n2c(CCCC(=O)N3CCC(N4CCCCC4)CC3)nnc12,i,i,i,13,i,i,i,i,i,17
O=C(COc1ccc2c3c(c(=O)oc2c1)CCC3)NCC(O)c1ccccc1 (stereo unspecified),i,i,i,14.1,i,i,i,i,i,22.5
COc1ccc(-c2nc(C#N)c(NCCCN(C)C)o2)cc1OC,i,i,i,12,i,i,i,i,i,27
CC(=O)c1ccc(Nc2c3c(nc4ccccc24)CCCC3)cc1,i,i,i,i,i,i,nt,nt,nt,nt
CN1CCN(c2ccc(NC(=O)c3ccc4c(c3)OCCO4)cc2)CC1,i,i,i,18,i,i,i,i,i,34
CCN(CC)CCC(=O)Nc1cccc2c1C(=O)c1ccccc1C2=O,nt,i,i,33,nt,i,i,i,i,45
Clc1ccc2nc(N3CCNCC3)nc(-c3ccccc3)c2c1,i,i,i,12,i,i,i,i,i,17
COc1cc(NC(=O)C2=C(C)OCCS2)c(Cl)cc1C(=O)NCCN(C)C,i,i,i,14.3,i,i,i,i,i,26.5
CCN(CC)CCNC(=O)c1cc2c(-c3cccc(OC)c3)nn(C)c2s1,i,i,i,14,i,i,i,i,i,23
SMILES,PKA-R1A act,IMP-1 inh-1,MsrA act,VIM-2 inhibitor,PKA-R2B activ,MsrA inh,IMP-1 inh-2,VIM-2 FRET inh,TEM-1 counter,VIM-2 confirm 2
CCN1CCN(C(=O)CSc2cc(=O)n(C)c3ccccc23)CC1,i,i,i,37,i,i,i,i,i,56
COc1ccc(Cn2c(=O)[nH]c3cc(C(=O)Nc4ccc(N5CCN(C)CC5)cc4)ccc32)cc1,i,i,i,16,i,i,i,i,i,42
CC1(C)CC(NC(=O)COc2ccc3c4c(c(=O)oc3c2)CCCC4)CC(C)(C)N1,i,i,i,19.9,i,i,i,i,i,25.6
c1ccc2c(Nc3ccc4c(c3)OCCO4)c3c(nc2c1)CCCC3,i,i,i,15,i,i,i,i,i,23
CSc1ccccc1-c1ccc2nccn2c1,nt,nt,i,nt,nt,i,nt,nt,nt,nt
Cc1nc(N2CCN(C)CC2)c2cc(-c3ccccc3)sc2n1,i,i,i,i,i,i,nt,nt,nt,nt
C=CCN1[C@@H](C)[C@@H](c2ccccc2)Oc2c(Cl)cccc2S1(=O)=O,nt,nt,nt,nt,nt,i,nt,nt,nt,nt
CN(CC(=O)Nc1ccc(F)c(F)c1F)C(=O)C1COc2ccccc2O1 (stereo unspecified),i,nt,i,nt,i,i,nt,nt,nt,nt
CCN(CC)CCCNC(=O)c1cc2nc3c(c(C(F)(F)F)n2n1)CCc1ccccc1-3,i,i,i,13,i,i,i,i,i,15
CCc1cc(=O)oc2c(C)c(OCC(=O)NC3CC(C)(C)NC(C)(C)C3)ccc12,i,i,i,14.3,i,nt,i,i,i,22.2
O=C(CSc1nnc(NC(=O)c2ccccc2F)s1)NC1CCCC1,i,i,i,12.7,i,i,i,23.8,i,15.1
Cc1ccc(CNC(=O)CN2NS(=O)(=O)c3ccccc3C2=O)cc1,i,nt,i,nt,i,i,nt,nt,nt,nt

# Assay outcomes: PubChem, The Scripps Research Institute Molecular Screening Center
